# High-throughput results as filed in PubChem BioAssay.
# Sampled rows, rich in hits. Any-hit rate of the full collection: about 2.3%.
# PME-1 primary – PME-1 (human) inhibition; recombinant PME-1, FP-Rh probe fluorescence polarization; inhibition, % at 5.9 µM; 320,000 compounds, 0.53% hits;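 active = inhibition above the campaign mean of all compounds plus 3 SD, cut at about 26% in these data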;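 note: competitive labeling of PME-1 active site by serine hydrolase directed probe; 0% = PME-1 with DMSO and 100% = wells lacking PME-1 enzyme; inhibitors block probe labeling so polarization falls and inhibition rises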
# GSTO1 counter – GSTO1 inhibition, counter-screen for RBBP9 inhibitors; P78417; recombinant GSTO1, activity-based probe fluorescence polarization; inhibition, % at 5.96 µM; 300,000 compounds, 1.1% hits;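 active = inhibition above the campaign mean inhibition plus 3 SD, cut at about 35% in these data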;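 note: 0% = GSTO1-1 with DMSO and 100% = wells lacking GSTO1-1 enzyme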
# RBBP9 inh – blocks human serine hydrolase RBBP9 | O75884 | inhibition, % at 7.94 µM | recombinant RBBP9, FP-Rh probe fluorescence polarization | 220,000 compounds, 0.2% hits;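 active = inhibition above the campaign mean of all tested compounds plus 3 SD, cut at about 14% in these data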;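 note: plate controls were DMSO wells with RBBP9 for no effect and wells lacking RBBP9 protein for full effect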
# Target sequence (O75884 whole entry, looked up): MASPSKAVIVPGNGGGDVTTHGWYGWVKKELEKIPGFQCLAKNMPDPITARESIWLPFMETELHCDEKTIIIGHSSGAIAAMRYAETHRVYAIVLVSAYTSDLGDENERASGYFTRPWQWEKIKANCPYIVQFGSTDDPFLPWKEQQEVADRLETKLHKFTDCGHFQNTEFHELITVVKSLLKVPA
#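 Assay system: recombinant human RBBP9; Reagent: Serine-hydrolase probe FP-Rh, 375 nM pre-mixing; Doses: 7.94 µM single dose, 0.794% DMSO; Incubation: 30 min then 45 min, 25 °C; Detection: fluorescence polarization (mP), excitation 525 nm, emission 598 nm; Evaluation: percent inhibition from mP, scaled between DMSO and no-protein wells.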
# Fam108B counter – blocks mouse Fam108B hydrolase in RBBP9 counter-screen. recombinant Fam108B, FP-Rh probe fluorescence polarization. inhibition, % at 9.51 µM. 300,000 compounds, 0.33% hits. AID 1947;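 active = inhibition above the screen mean inhibition plus 3 SD, computed separately per campaign, cut at about 18% in these data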;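 note: inhibitors lower polarization as less probe binds the enzyme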
# PRMT1 FP inh – blocks human protein arginine methyltransferase 1 | recombinant PRMT1, activity-based probe fluorescence polarization | AID 652257 | 370,000 compounds, 1.3% hits | inhibition, % at 2.79 µM;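 active = inhibition above about 21% made by adding two undisclosed values, limit read from the data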
# Target sequence (Q99873 whole entry, looked up): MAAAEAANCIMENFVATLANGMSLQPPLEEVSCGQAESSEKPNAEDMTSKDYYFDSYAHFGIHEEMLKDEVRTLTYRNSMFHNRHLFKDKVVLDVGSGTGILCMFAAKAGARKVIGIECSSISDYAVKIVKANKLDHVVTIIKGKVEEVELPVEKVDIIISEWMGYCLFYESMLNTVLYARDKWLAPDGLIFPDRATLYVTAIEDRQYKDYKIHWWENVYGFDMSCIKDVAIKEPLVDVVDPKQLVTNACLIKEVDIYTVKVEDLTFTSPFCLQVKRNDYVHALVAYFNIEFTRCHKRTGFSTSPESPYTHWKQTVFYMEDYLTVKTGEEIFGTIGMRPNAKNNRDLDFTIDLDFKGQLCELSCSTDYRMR
# PAD4 inh – inhibitors of human PAD4; 330,000 compounds, 0.41% hits; Q9UM07; recombinant PAD4, RCA probe fluorescence polarization; inhibition, % at 6.36 µM;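 active = percent inhibition above a cutoff equal to the mean of all tested compounds plus 3 SD, cut at about 15% in these data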;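 note: 0% = PAD4 with RCA probe and DMSO and 100% = probe without PAD4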
# PRMT1 confirm – confirmation of human PRMT1 inhibitors; inhibition, % at 2.79 µM; shares compounds with PRMT1 FP inh; 3,300 compounds, 42% hits; recombinant His-PRMT1, activity-based probe fluorescence polarization; AID 687036;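 active = mean inhibition across replicates above the hit cutoff derived for the earlier primary screen, cut at about 22% in these data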
# An asterisk follows results filed as active; x = no result given.
SMILES,PME-1 primary,GSTO1 counter,RBBP9 inh,Fam108B counter,PRMT1 FP inh,PAD4 inh,PRMT1 confirm
O=C(Cc1ccc(S(=O)(=O)N2CCOCC2)s1)Nc1nc2c(s1)CCCC2,-7,26,-6,6,29*,0,4
Cc1cccc(C)c1NC(=O)CSCC(=O)O,0,7,-10,2,3,-4,x
O=C(O)c1ccc2nc(-c3ccccc3)c(-c3ccccc3)nc2c1,-1,-2,2,0,0,-7,x
Oc1c(C=NCc2ccccc2)sc2ccccc12,2,5,-10,-7,43*,1,34*
Cc1ccc(NN2C(=O)C=C(c3ccccc3)C2=O)cc1,x,x,-2,x,35*,x,15
O=C(CC(SCCO)c1ccc(F)cc1)c1ccco1 (stereo not drawn),0,2,-3,-5,33*,-1,30*
Cc1ccc(-c2nc3cnccn3c2Nc2ccccc2)o1,3,2,x,1,67*,1,9
Cc1ccc(C(=O)NCC(=O)NCC(=O)OCC(=O)c2ccc([N+](=O)[O-])cc2)cc1,3,13,0,3,63*,-3,43*
O=C1c2ccccc2C(=O)N1CCCc1nc2ccccc2c(=O)n1CCCn1ccnc1,-2,0,-10,0,-2,-3,x
O=C(NCCN1CCCCC1)Nc1ccc([N+](=O)[O-])cc1,-3,-6,x,1,2,-3,x
CCOC(=S)SCC(=O)Nc1ncc(C)s1,0,14,2,0,59*,14,46*
Cc1ccc(N2C(=O)C3C4C=CC(CNC(=S)N5CCN(c6cccc(C)c6)C(C)C5)(O4)C3C2=O)cc1 (stereo not drawn),-1,2,-3,-3,37*,-2,32*
Clc1ccc(-n2nnc(-c3nccs3)n2)cc1Cl,-2,-3,-7,-3,38*,-1,24*
O=C(CCl)N(c1ccccc1)c1ccccc1,x,x,0,x,4,x,x
Cc1cc(C)c2cc3c(N)c(C(=O)N4CCOCC4)sc3nc2c1,14,2,-2,1,21,-4,x
COc1ccc(/C=C2/C(=O)N(c3ccccc3)N=C2C)cc1OC,x,x,x,x,-2,x,x
CCCOc1ccc(OCCNC2CCCC2)cc1,0,0,2,-1,-1,3,x
O=C(Nc1nc(-c2ccco2)c(-c2ccco2)s1)c1c(F)cccc1Cl,-2,x,x,x,54*,-12,19
Cc1ccc(-n2c(CCC(=O)O)ccc2-c2cccs2)cc1C,-4,8,-2,9,32*,-13,4
CCC[C@H]1[C@@H](OC(=O)NCc2ccc(C)o2)CC[C@@]23CCCN2C(=O)CCC[C@@H]13,x,x,x,x,13,x,x
O=C(CN1CCN(c2ccc(O)cc2)CC1)NCC(=O)Nc1ccc(F)c(F)c1F,5,x,x,x,37*,0,2
Cc1ccc(C)c(NC(=O)C2C3C=CC(O3)C2C(=O)O)c1 (stereo not drawn),x,x,x,x,79*,x,38*
COC(=O)C[C@H]1c2cc(C(F)(F)F)ccc2S(=O)(=O)N1C1CCCCC1,-5,4,x,-6,0,-2,x
COC(=O)c1sc(NC(=O)c2cc(-c3ccccc3)nc3ccccc23)c(C#N)c1C,16,-9,-1,4,37*,-1,63*
COC(=O)[C@]12CCCCC=C1N(Cc1ccc(Cl)cc1Cl)C(=O)[C@H](CC(=O)NCc1ccc(OC)c(OC)c1)C2,x,x,x,x,-1,x,x
SMILES,PME-1 primary,GSTO1 counter,RBBP9 inh,Fam108B counter,PRMT1 FP inh,PAD4 inh,PRMT1 confirm
Cc1cc(/C=C2/C(=O)N(C)C(=S)N2C)c(C)n1C1CC1,-22,1,-3,-6,8,-2,x
Cc1ccc(C)c(NC(=O)CCC(=O)N/N=C/c2ccc3c(c2)OCO3)c1,4,-4,-6,-4,-3,-2,x
O=S(=O)(O)c1ccc(N=Nc2ccccc2)cc1,-4,4,-9,-3,4,0,x
COC(=O)c1c(N)[nH]c(C(=O)c2ccccc2)c1-c1ccc(Cl)cc1,x,x,x,x,-2,x,x
O=C(c1ccc(-c2ccc(Cl)cc2)o1)N1CCN(c2ccc([N+](=O)[O-])cc2Cl)CC1,-1,-9,-6,-1,-2,-6,x
S=P(N1CC1)(N1CC1)N1CC1,-3,16,x,-2,40*,-2,10
Cc1ccc(CONC(=O)c2cccc([N+](=O)[O-])c2)cc1,-3,x,x,x,2,4,x
COc1ccc(S(=O)(=O)N2CCC(c3nc4ccccc4[nH]3)CC2)cc1,-6,-8,x,-2,1,-1,x
CC1CCCC=CC2CC(OC(=O)CN(C)C)CC2C(O)C=CC(=O)O1 (stereo not drawn),x,x,x,x,7,x,x
CC(C)(C)OC(=O)C[C@@H]1C/C=C\C[C@H](CC(=O)N[C@H](CO)Cc2ccccc2)C(=O)N[C@H](Cc2ccccc2)COC1=O,x,x,x,x,-1,0,x
Cc1ccc(-c2nc3ccccn3c2Nc2ccccc2)o1,1,5,-2,-2,49*,-1,0
CN(C)CC(=O)Nc1ccc2cn[nH]c2c1,6,4,-6,3,1,3,x
Cc1cccc(N2C(=O)CC(Sc3ncn[nH]3)C2=O)c1 (stereo not drawn),-5,5,-6,-7,58*,-7,55*
CCOc1ccc(C2NC(=O)NC(C)=C2C(=O)OC)cc1C (stereo not drawn),-3,-4,0,1,1,1,x
O=C(NC1CCCCC1)C(c1ccc(C(F)(F)F)cc1)n1c(=O)c(-c2ccco2)nc2ccccc21 (stereo not drawn),x,x,x,x,29*,x,15
COC/C=C/C1=CC2=CC(=O)C(C)(OC(=O)c3cccs3)C(=O)C2=CO1 (stereo not drawn),-2,10,x,3,x,6,x
CC(=O)Cc1nsc(NC(=O)c2ccccc2Cl)n1,-3,-20,-9,4,2,-7,x
Cc1cc(C)cc(N(CC(=O)NCc2ccc3c(c2)OCO3)C(=O)CCC(=O)Nc2ccccn2)c1,3,1,-10,2,-1,-1,x
CCOC(=O)c1ccc(-n2c(CCC(=O)O)ccc2-c2cccs2)cc1,-5,6,-5,-1,47*,-6,6
O=C(CCN1CCC(c2ccccc2)C1)c1ccc2c(c1)OCCO2 (stereo not drawn),2,-1,-7,1,36*,0,19
Cc1cc(Br)cn2c(Cc3ccccc3)c(-c3ccco3)nc12,x,x,x,x,35*,x,12
Cc1cccc(N2C(=O)CC(Sc3ccccc3C(=O)O)C2=O)c1 (stereo not drawn),-2,11,-10,2,60*,12,22*
CC(=O)NCCN=C(C)c1sc2ccccc2c1O,-9,9,-2,-5,25*,3,21*
CCCn1c(SCC(=O)N2CC(=O)Nc3ccccc32)nc2ccccc21,10,0,5,-1,37*,0,24*
CC[n+]1c(C)sc2sc3ccccc3c21,7,16,-2,4,x,2,x
CC1(C)c2ccccc2N(CC(N)=O)C12C=Cc1ccccc1O2 (stereo not drawn),-7,-6,-8,-1,-1,-14,x
